From ChEMBL document CHEMBL6087445, “Discovery of Non-Covalent Inhibitors for SARS-CoV-2 PLpro: Integrating Virtual Screening, Synthesis, and Experimental Validation” (ACS Med Chem Lett, 2024) come the findings set out here.

Data set [1] can be described thus: Microsomal stability in human liver microsomes assessed as parent compound remaining measured after 30 mins by LC-MS/MS analysis. The class given is ADME, Microsome. Conditions: read-out: Stability. (In general: Microsomes from liver hold many membrane-bound enzymes, among them those of drug oxidation.)
The test system of data set [2] is Severe acute respiratory syndrome coronavirus 2. Description: Inhibition of recombinant SARS-CoV-2 PLpro extracted from Escherichia coli BL21 (DE3) cells in absence of CHAPS detergent by microplate reader analysis. Put shortly:
(§1)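 SARS-CoV-2 PLpro enzymatic inhibition run with and without 1 mM CHAPS detergent; GRL0617 served as positive control.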

For data set [3] the test system is unchanged. Description: Binding affinity to recombinant SARS-CoV-2 PLpro extracted from Escherichia coli BL21 (DE3) cells assessed as change in melting temperature at 1000 uM by DSF analysis.
Data set [4] in a line: Selectivity ratio of CC50 for cytotoxicity against human HepG2 cells to CC50 for African green monkey Vero cells. The class given is toxicity, cell-based. Conditions: HepG2 cells and Vero cells; call rule not given here.
In data set [5] the test system is Severe acute respiratory syndrome coronavirus 2. Description: Inhibition of recombinant SARS-CoV-2 PLpro extracted from Escherichia coli BL21 (DE3) cells in presence of CHAPS detergent by microplate reader analysis. The method, boiled down: as §1
The test system is the same in data set [6]. Put plainly: Inhibition of recombinant SARS-CoV-2 PLpro extracted from Escherichia coli BL21 (DE3) cells in absence of 0.01% triton by microplate reader analysis.
Data set [7] shares this test system. Description: Inhibition of recombinant SARS-CoV-2 PLpro extracted from Escherichia coli BL21 (DE3) cells in presence of 0.01% triton by microplate reader analysis.
Data set [8] in a line: Microsomal stability in mouse liver microsomes assessed as parent compound remaining measured after 30 mins by LC-MS/MS analysis. Particulars: read-out: Stability. The class given is ADME, Microsome.
The nature of data set [9]: Microsomal stability in rat liver microsomes assessed as parent compound remaining measured after 30 mins by LC-MS/MS analysis. The class given is ADME, Microsome. Particulars: read-out: Stability.

As a reminder, the ΔTm is the change in melting temperature against a reference sample.

The structures appear in SMILES notation. A value given as a limit tells only on which side of the number the result lay.

As to `COc1ccc(-c2ccc3nccc(N[C@@H]4CCNC4)c3n2)cn1`, the remaining at 0.5 h in [1] is 54.6%. Moreover, the inhibition result in data set [2] and in data set [5] was “Active; Compound Is Not An Aggregator” in each case. The ΔTm in [3] is above 1 °C. Besides, the selectivity ratio in [4] worked out at 2.

Take `Cn1ccc(-c2ccc3nccc(N[C@@H]4CCNC4)c3n2)cc1=O`: the results for the remaining at 0.5 h in data set [1], in [8] and in [9] were 98%, above 99% and 94.3%, respectively. Also, the inhibition result in data set [6] and in data set [7] was “Active; Compound Is Not An Aggregator” each time. In [3], the ΔTm was above 1 °C. Also, the selectivity ratio in [4] is 2.

For the compound `CN1CCC(Nc2ccnc3ccc(-c4ccc(C(=O)NCCO)nc4)nc23)CC1`, the remaining at 0.5 h in [1] turned out to be 95.5%; in [8] it was 97.3%; in [9] it was 94.2%. Besides, the ΔTm in data set [3] is above 1 °C.

On to `CS(=O)(=O)c1cccc(-c2ccc3nccc(N4CCNCC4)c3n2)c1`, for which the remaining at 0.5 h in data set [1] was 55.1%. The thermal shift (ΔTm) in data set [3] was above 1 °C.

`CNC(=O)c1ccc(-c2ccc3nccc(NC4CCNCC4)c3n2)cn1`: the remaining at 0.5 h in [1] came out at 94.4%; in data set [8], 93.4%; in [9], 97.4%. The ΔTm in data set [3] is above 1 °C.
